This is an account of results in ChEMBL document CHEMBL2321650, “Novel HldE-K inhibitors leading to attenuated Gram negative bacterial virulence” (J Med Chem, 2013).

Assay [1] is described as follows: Inhibition of Escherichia coli O18:K1 C7 hldE-K expressed in Escherichia coli BL21 using beta-heptose 7-phosphate as substrate incubated for 30 mins prior to substrate addition measured after 30 mins by luminescence assay. The procedure, abridged:
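E. coli HldE (His-tagged, IPTG-induced, Ni-NTA-purified), 3 nM, preincubated 30 min at room temperature with inhibitor in Hepes pH 7.5, MnCl₂, KCl, 0.012% Triton-X100, DTT, MBP. Reaction with 0.2 μM heptose 7-phosphate and 0.2 μM ATP, 30 min at room temperature. Remaining ATP read by luciferase/luciferin luminescence; 6−10 concentrations fitted to a Langmuir model for IC50.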

In assay [2] the test system is Escherichia coli. Briefly: Antimicrobial activity against acrAB, tolC-deficient Escherichia coli str. K-12 substr. MG1655 after overnight incubation in presence of erythromycin. The assay is classed as functional. The essentials: (§1)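 Broth microdilution MIC in cation-adjusted MHB, final inoculum 5 × 10⁵ CFU/mL from early-to-log preculture; serial compound dilutions in 2% DMSO, overnight at 35 °C, growth scored visually. Each strain tested with and without erythromycin (1 μg/mL for K12 ΔacrAB ΔtolC, 8 μg/mL for K1 wild type, 1 μg/mL for K1 ΔtolC).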

For assay [3], the system named is Escherichia coli. Briefly: Antimicrobial activity against acrAB, tolC-deficient Escherichia coli str. K-12 substr. MG1655 after overnight incubation in absence of erythromycin. Type of assay: functional. The procedure, abridged:
as §1

Assay [4] has as its system Escherichia coli. Briefly: Antimicrobial activity against tolC-deficient Escherichia coli O18:K1:H7 after overnight incubation in presence of erythromycin. Type of assay: functional. The essentials:
as §1

Assay [5] relates to Escherichia coli. Briefly: Antimicrobial activity against tolC-deficient Escherichia coli O18:K1:H7 after overnight incubation in absence of erythromycin. The assay is classed as functional. The procedure, abridged:
as §1

SMILES strings stand for the structures.

The IC50 is the concentration that inhibits the measured activity by half. For the molecule `COc1cccc(OC)c1-c1cnnc(NCc2nc(C)c(C)s2)n1`, the IC50 in assay [1] amounted to 6000 nM.
The same measure, in the same setting: then `COc1ccc2sc(CNc3nncc(N4[C@H](C)CCC[C@@H]4C)n3)nc2c1`, with more than 300000 nM.
Same read-out and setting: then `COc1cccc(OC)c1-c1cnnc(N2CCCCC2c2nc3ccccc3s2)n1` (stereo unspecified), with more than 300000 nM; and `COc1cccc(OC)c1-c1cnnc(NCc2nc3c(s2)CCCC3)n1`, with 1900 nM.
The same measure, in the same setting: with `COC(=O)c1ccc2nc(CNc3nncc(-c4c(OC)cccc4OC)n3)sc2c1` the figure was 89000 nM; with `COc1cccc(OC)c1-c1cnnc(N(CCC(=O)O)Cc2nc3ccccc3s2)n1`, 46000 nM.
In general, MIC refers to the smallest concentration in the dilution series that meets the test's criterion for growth inhibition. Regarding `COc1ccc2sc(CNc3nncc(-c4c(C)cc(NCCN(C)C)cc4C)n3)nc2c1`, the minimum inhibitory concentration (MIC) in the assay on Escherichia coli [2], against Escherichia coli [3], in the assay on Escherichia coli [4] and in the assay with Escherichia coli [5] was more than 32 µg/mL in each case. The molecule further displayed an IC50 in assay [1] of 82 nM.
In assay [1], `COc1cccc(OC)c1-c1cnnc(NCc2ccc3ccccc3n2)n1` yielded an IC50 of more than 300000 nM.
The same measure, in the same setting: then `CCOC(=O)c1sc(CNc2nncc(-c3c(OC)cccc3OC)n2)nc1C`, with more than 300000 nM.
The same measure, in the same setting: then `COc1ccc2sc(CNc3nncc(-c4cc(-c5cccnc5)ccc4Cl)n3)nc2c1`, with 150 nM; and `COc1cccc(OC)c1-c1cnnc(NCc2nc3ccc(CO)cc3s2)n1`, with 15000 nM; and `COc1ccc2sc(CNc3nncc(C(C)C)n3)nc2c1`, with more than 300000 nM.
Same read-out and setting: with `COc1ccc2sc(CNc3nncc(-c4ccccc4Cl)n3)nc2c1` the figure was 1400 nM; with `COc1cccc(OC)c1-c1cnnc(NCc2nc3ccccc3[nH]2)n1`, more than 300000 nM.
For the molecule `COc1cccc(OC)c1-c1cnnc(NCc2cc(C)n(C)n2)n1`, inhibition in assay [1] was half-maximal at 25000 nM (IC50).
Same read-out and setting: with `COc1ccc2sc(CNc3nncc(N4CCCCC4CO)n3)nc2c1` (stereo unspecified) the figure was more than 300000 nM.
Same read-out and setting: then `COc1ccc2sc(CNc3nncc(-c4c(C)cc(Br)cc4C)n3)nc2c1`, with 1200 nM.
Consider `O=C(CO)NCCOc1ccc2sc(CNc3nncc(-c4c(Cl)cccc4Cl)n3)nc2c1`, for which the minimum inhibitory concentration (MIC) is 4 µg/mL in the assay with Escherichia coli [2], more than 32 µg/mL with Escherichia coli [3], more than 32 µg/mL in the assay on Escherichia coli [4] and more than 32 µg/mL in the assay on Escherichia coli [5]. In assay [1], this molecule returned an IC50 of 71 nM.
The molecule `COc1ccc2sc(CNc3nncc(-c4c(C)cc(-c5ccc(OC)nc5)cc4C)n3)nc2c1` had an IC50 in assay [1] of 890 nM.
`COc1cccc(OC)c1-c1cnnc(N(C)Cc2nc(C)c(C)s2)n1` displayed a half-maximal inhibitory concentration (IC50) in assay [1] of 5000 nM. Against the preceding molecule, the IC50 is about 5.6-fold higher.
Still for that read-out and setting: then `COc1cccc(OC)c1-c1cnnc(N(CCCO)Cc2nc3ccccc3s2)n1`, with more than 300000 nM; and `COc1cccc(OC)c1-c1cnnc(NC(C)c2nc(C)c(C)s2)n1` (stereo unspecified), with 54000 nM.
On to `COc1ccc2sc(CNc3nncc(-c4c(C)cc(NC(C)=O)cc4C)n3)nc2c1`, for which the MIC with Escherichia coli [2], against Escherichia coli [3], with Escherichia coli [4] and with Escherichia coli [5] was more than 32 µg/mL throughout. Moreover, inhibition in assay [1] was half-maximal at 240 nM (IC50).
With `COc1ccc2sc(CNc3nncc(-c4c(C)cc(C#N)cc4C)n3)nc2c1`, it took 1400 nM to reach half-maximal inhibition in assay [1] (IC50).
As for `COc1cccc(OC)c1-c1cnnc(N(CC(=O)O)Cc2nc3ccccc3s2)n1`, it took 2000 nM to reach half-maximal inhibition in assay [1] (IC50).
Still for that read-out and setting: then `COc1ccc2sc(CNc3nncc(-c4c(C)cc(N)cc4C)n3)nc2c1`, with 320 nM; and `COc1cccc(OC)c1-c1cnnc(NCc2cc3ccccc3s2)n1`, with more than 300000 nM.
Same read-out and setting: then `COc1cccc(OC)c1-c1cnnc(NCc2nc3cc(O)ccc3s2)n1`, with 390 nM.
Take `COc1cccc(OC)c1-c1cnnc(NCc2nc3ccc(NC(C)=O)cc3s2)n1`: the IC50 in assay [1] is 49000 nM.
On the same count and under the same terms, with `COc1cccc(OC)c1-c1cnnc(OCc2nc(C)c(C)s2)n1` the figure was 40000 nM.
For the molecule `COc1cccc(OC)c1-c1cnnc(NCc2nc3cc(NC(C)=O)ccc3s2)n1`, the 50% inhibitory concentration (IC50) in assay [1] came out at 7600 nM.
Same read-out and setting: then `COc1cccc(OC)c1-c1cnnc(NCc2nc(C)c(CCO)s2)n1`, with more than 300000 nM; and `COc1ccc2sc(CNc3nncc(-c4cc(NC(C)=O)ccc4Cl)n3)nc2c1`, with 1400 nM; and `COc1cccc(OC)c1-c1cnnc(NCc2nc3cc(N)ccc3s2)n1`, with 1400 nM.
As to `COc1ccc2sc(CNc3nncc(-c4c(C)cccc4C)n3)nc2c1`, the minimal inhibitory concentration (MIC) with Escherichia coli [2], in the assay on Escherichia coli [3], in the assay with Escherichia coli [4] and with Escherichia coli [5] was more than 32 µg/mL in each case. The molecule also had an IC50 in assay [1] of 360 nM.
For the molecule `CS(=O)(=O)NC(=O)COc1ccc2sc(CNc3nncc(-c4c(Cl)cccc4Cl)n3)nc2c1`, the minimal inhibitory concentration (MIC) in the assay on Escherichia coli [2], with Escherichia coli [3], in the assay on Escherichia coli [4] and in the assay on Escherichia coli [5] was more than 32 µg/mL each time. The molecule also returned an IC50 in assay [1] of 16 nM.
Consider `Cc1oc(-c2ccccc2)nc1C(=O)N(CC(=O)O)Cc1ccccn1`, for which, in assay [1], the IC50 came to 51000 nM.
Still for that read-out and setting: with `NCCOc1ccc2sc(CNc3nncc(-c4c(Cl)cccc4Cl)n3)nc2c1` the figure was 185 nM; with `COc1cccc(OC)c1-c1cnnc(NCc2nc3cc(C)ccc3s2)n1`, 1500 nM; with `COc1ccc2sc(CNc3nncc(C(C)(C)O)n3)nc2c1`, more than 300000 nM.
Still for that read-out and setting: then `COc1cccc(OC)c1-c1cnnc(NCc2ccccn2)n1`, with more than 300000 nM; and `COc1cccc(OC)c1-c1cnnc(NCc2nc3cc(Cl)ccc3s2)n1`, with 1600 nM; and `COc1cccc(OC)c1-c1cnnc(NCc2nc3ccccc3o2)n1`, with 34000 nM.
Take `NC(=O)COc1ccc2sc(CNc3nncc(-c4c(Cl)cccc4Cl)n3)nc2c1`: the MIC in the assay on Escherichia coli [2], with Escherichia coli [3], in the assay with Escherichia coli [4] and against Escherichia coli [5] was more than 32 µg/mL each time. The molecule further yielded a concentration for half-maximal inhibition (IC50) in assay [1] of 67 nM.
Regarding `COc1cccc(OC)c1-c1cnnc(NCc2cc(C)c(C)o2)n1`, the 50% inhibitory concentration (IC50) in assay [1] is more than 300000 nM.
Still for that read-out and setting: with `COc1cccc(OC)c1-c1cnnc(NCc2nc3ccc(O)cc3s2)n1` the figure was 3400 nM; with `COc1cccc(OC)c1-c1cnnc(NCc2nc3ccc(Cl)cc3s2)n1`, 27000 nM; with `COc1ccc2sc(CNc3nncc(-c4c(F)cccc4F)n3)nc2c1`, 2400 nM.
Same read-out and setting: with `COc1ccc2sc(CNc3nncc(-c4c(OC)cccc4OC)n3)nc2c1` the figure was 670 nM.
In turn, `COc1ccc2sc(CNc3nncc(-c4cc(Br)ccc4Cl)n3)nc2c1` had a concentration for half-maximal inhibition (IC50) in assay [1] of 760 nM.
Turning to `COc1ccc2sc(CNc3nncc(-c4c(OC)ccc5ccccc45)n3)nc2c1`, the MIC in the assay on Escherichia coli [2], with Escherichia coli [3], in the assay with Escherichia coli [4] and in the assay with Escherichia coli [5] was more than 32 µg/mL throughout. Besides, half-maximal inhibition in assay [1] (IC50) required 51 nM.
Molecule `COc1cccc(OC)c1-c1cnnc(NCc2nc3cc(OCC(=O)O)ccc3s2)n1` returned an IC50 in assay [1] of 250 nM.
For `COc1ccc2sc(CNc3nncc(-c4cc(-c5ccn[nH]5)ccc4Cl)n3)nc2c1`, the minimum inhibitory concentration (MIC) in the assay with Escherichia coli [2], against Escherichia coli [3], with Escherichia coli [4] and against Escherichia coli [5] was more than 32 µg/mL in each case. In addition, the midpoint of inhibition in assay [1], the IC50, lay at 53 nM.
`COc1cccc(OC)c1-c1cnnc(NCc2nc3ccccc3n2C)n1` yielded a half-maximal inhibitory concentration (IC50) in assay [1] of more than 300000 nM.
On to `Oc1ccc2sc(CNc3nncc(-c4c(Cl)cccc4Cl)n3)nc2c1`, for which the MIC in the assay on Escherichia coli [2], against Escherichia coli [3], with Escherichia coli [4] and in the assay with Escherichia coli [5] was more than 32 µg/mL in each case. Also, in assay [1], the IC50 turned out to be 75 nM.
